# Experimental data as given in PMC2774482 (Basic & Clinical Pharmacology & Toxicology, 2009).
# Structures can show the parent of a compound that is named as a salt.
# What was measured:
# Caco-2 cell monolayers [1] = test: Bidirectional transepithelial transport across Caco-2 cell monolayers; type: in vitro ADME, human; details: for increase of the efflux (B–A): physiological pH 7.4/7.4
# [2] = as above; type: in vitro ADME, human; details: human, rhodamine 123 5 µM, pH 6.8/7.4, control (no inhibitor)
# P-gp = test: as above; type: in vitro ADME, human; details: human, Caco-2, pH 6.8, with cyclosporine A 10 µM, rhodamine 123 5 µM, pH 6.8/7.4, + cyclosporine A 10 µM
# pKa / ionisation = type: physicochemical; details: at both pH 6.8 and 7.4
# Caco-2 cell monolayers [3] = test: Paracellular transport of [^3H]-mannitol across Caco-2 monolayers; type: in vitro ADME, human; details: apical to basolateral (A-B), over 3 hr
# Summary of the method: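 Caco-2 TC7 cells (passages 40–55) seeded at 65,000 cells/cm2 on 0.4 µm polycarbonate Transwell inserts and used 20–21 days post-seeding. [3H]-mannitol (0.5 µCi/ml) serves as the paracellular marker for tight-junction integrity. Apical-to-basolateral permeability is followed over 3 hr, with basolateral samples taken at several times and counted by liquid scintillation.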
# [4] = 1 µM, pH 6.8/7.4, + 10 µM Cyclosporine A
# [5] = 1 µM, pH 7.4/7.4, + 4 µM GF120918
# [6] = 1 µM, pH 7.4/7.4, + 10 µM Cyclosporine A
# [7] = 1 µM, pH 7.4/7.4, no inhibitor, control of GF120918 experiment (Table 2)
# [8] = 10 µM, pH 6.8/7.4, + 10 µM Cyclosporine A
# [9] = 10 µM, pH 6.8/7.4, no inhibitor
# [10] = 10 µM, pH 7.4/7.4, + 10 µM Cyclosporine A
# [11] = 10 µM, pH 7.4/7.4, no inhibitor
# [12] = 50 µM, pH 6.8/7.4, + 10 µM Cyclosporine A
# [13] = 50 µM, pH 6.8/7.4, no inhibitor
# [14] = 50 µM, pH 7.4/7.4, + 10 µM Cyclosporine A
# [15] = 50 µM, pH 7.4/7.4, no inhibitor
# [16] = 100 µM, pH 6.8/7.4, + 10 µM Cyclosporine A
# [17] = 100 µM, pH 6.8/7.4, no inhibitor
# [18] = 100 µM, pH 7.4/7.4, + 10 µM Cyclosporine A
# [19] = 100 µM, pH 7.4/7.4, no inhibitor
# [20] = in the presence of cyclosporine A
smiles,measurement,setting,value
"COc1cccc(C2(O)CCCCC2CN(C)C)c1 (single isomer, unassigned; (-)) [(−)-TMD, (−)-tramadol]",Papp (A – B),Caco-2 cell monolayers [1]; [4],18.7 ± 1.1 (cm/sec.) (10^−6)
same,Papp (B – A),Caco-2 cell monolayers [1]; [4],36.0 ± 0.3 (cm/sec.) (10^−6)
same,Papp (A – B),"Caco-2 cell monolayers [1]; 1 µM, pH 6.8/7.4, no inhibitor",16.7 ± 0.5 (cm/sec.) (10^−6)
same,Papp (B – A),"Caco-2 cell monolayers [1]; 1 µM, pH 6.8/7.4, no inhibitor",32.2 ± 0.5 (cm/sec.) (10^−6)
same,Papp (A – B),Caco-2 cell monolayers [1]; [5],44.8 ± 4.0 (cm/sec.) (10^−6)
same,Papp (B – A),Caco-2 cell monolayers [1]; [5],61.3 ± 2.8 (cm/sec.) (10^−6)
same,Papp (A – B),Caco-2 cell monolayers [1]; [6],29.2 ± 1.1 (cm/sec.) (10^−6)
same,Papp (B – A),Caco-2 cell monolayers [1]; [6],34.2 ± 0.8 (cm/sec.) (10^−6)
same,Papp (A – B),"Caco-2 cell monolayers [1]; 1 µM, pH 7.4/7.4, no inhibitor",31.0 ± 1.9 (cm/sec.) (10^−6)
same,Papp (B – A),"Caco-2 cell monolayers [1]; 1 µM, pH 7.4/7.4, no inhibitor",30.8 ± 1.8 (cm/sec.) (10^−6)
same,Papp (A – B),Caco-2 cell monolayers [1]; [7],43.8 ± 5.8 (cm/sec.) (10^−6)
same,Papp (B – A),Caco-2 cell monolayers [1]; [7],51.1 ± 1.9 (cm/sec.) (10^−6)
same,Papp (A – B),Caco-2 cell monolayers [1]; [8],10.2 ± 1.0 (cm/sec.) (10^−6)
same,Papp (B – A),Caco-2 cell monolayers [1]; [8],28.9 ± 0.5 (cm/sec.) (10^−6)
same,Papp (A – B),Caco-2 cell monolayers [1]; [9],11.0 ± 0.5 (cm/sec.) (10^−6)
same,Papp (B – A),Caco-2 cell monolayers [1]; [9],26.9 ± 0.5 (cm/sec.) (10^−6)
same,Papp (A – B),Caco-2 cell monolayers [1]; [10],29.9 ± 1.5 (cm/sec.) (10^−6)
same,Papp (B – A),Caco-2 cell monolayers [1]; [10],39.0 ± 0.6 (cm/sec.) (10^−6)
same,Papp (A – B),Caco-2 cell monolayers [1]; [11],33.5 ± 2.2 (cm/sec.) (10^−6)
same,Papp (B – A),Caco-2 cell monolayers [1]; [11],37.2 ± 0.4 (cm/sec.) (10^−6)
same,Papp (A – B),Caco-2 cell monolayers [1]; [12],9.4 ± 0.6 (cm/sec.) (10^−6)
same,Papp (B – A),Caco-2 cell monolayers [1]; [12],31.2 ± 0.8 (cm/sec.) (10^−6)
same,Papp (A – B),Caco-2 cell monolayers [1]; [13],10.3 ± 0.5 (cm/sec.) (10^−6)
same,Papp (B – A),Caco-2 cell monolayers [1]; [13],25.4 ± 2.3 (cm/sec.) (10^−6)
same,Papp (A – B),Caco-2 cell monolayers [1]; [14],50.9 ± 1.7 (cm/sec.) (10^−6)
same,Papp (B – A),Caco-2 cell monolayers [1]; [14],68.9 ± 0.4 (cm/sec.) (10^−6)
same,Papp (A – B),Caco-2 cell monolayers [1]; [15],52.9 ± 1.0 (cm/sec.) (10^−6)
same,Papp (B – A),Caco-2 cell monolayers [1]; [15],63.4 ± 3.8 (cm/sec.) (10^−6)
same,Papp (A – B),Caco-2 cell monolayers [1]; [16],21.7 ± 2.0 (cm/sec.) (10^−6)
same,Papp (B – A),Caco-2 cell monolayers [1]; [16],62.5 ± 2.0 (cm/sec.) (10^−6)
same,Papp (A – B),Caco-2 cell monolayers [1]; [17],22.4 ± 1.8 (cm/sec.) (10^−6)
same,Papp (B – A),Caco-2 cell monolayers [1]; [17],61.3 ± 1.0 (cm/sec.) (10^−6)
same,Papp (A – B),Caco-2 cell monolayers [1]; [18],37.3 ± 1.0 (cm/sec.) (10^−6)
same,Papp (B – A),Caco-2 cell monolayers [1]; [18],67.7 ± 1.5 (cm/sec.) (10^−6)
same,Papp (A – B),Caco-2 cell monolayers [1]; [19],41.1 ± 2.9 (cm/sec.) (10^−6)
same,Papp (B – A),Caco-2 cell monolayers [1]; [19],64.3 ± 3.4 (cm/sec.) (10^−6)
same,increase of the efflux (B–A),"Caco-2 cell monolayers [1]; GF120918, 1 µM",17%
same,increase of the efflux (B–A),Caco-2 cell monolayers [1]; [20],up to 10%
COC(=O)c1ccccc1-c1c2ccc(=N)cc-2oc2cc(N)ccc12 [rhodamine 123],"Papp A→B at 3 h, 5 µM","[2]; Caco-2, pH 6.8, Papp(A–B)",4.8 ± 0.2 ×10⁻⁶ cm/s
same,"Papp B→A at 3 hr, 5 µM","[2]; Caco-2, pH 6.8, Papp(B–A)",6.4 ± 0.7 ×10⁻⁶ cm/s
same,decrease of secretory transport,Caco-2 cell monolayers [1]; in the presence of the P-gp inhibitor cyclosporine A,80%
same,"Papp A→B at 3 h, 5 µM",P-gp; Papp(A–B),7.8 ± 0.3 ×10⁻⁶ cm/s
same,"Papp B→A at 3 hr, 5 µM",P-gp; Papp(B–A),1.2 ± 0.3 ×10⁻⁶ cm/s
"COc1cccc(C2(O)CCCCC2CN(C)C)c1 (centres unmarked) [TMD, Tramadol hydrochloride]",ionised (protonated) form,pKa / ionisation,100%
OC[C@@H](O)[C@@H](O)[C@H](O)[C@H](O)CO [[^3H]-mannitol],transport rate,Caco-2 cell monolayers [3],< 1 % per hr
"COc1cccc(C2(O)CCCCC2CN(C)C)c1 (single isomer, unassigned; (+)) [(+)-TMD, (+)-tramadol]",Papp (A – B),Caco-2 cell monolayers [1]; [4],15.6 ± 1.2 (cm/sec.) (10^−6)
same,Papp (B – A),Caco-2 cell monolayers [1]; [4],34.0 ± 0.7 (cm/sec.) (10^−6)
same,Papp (A – B),"Caco-2 cell monolayers [1]; 1 µM, pH 6.8/7.4, no inhibitor",14.1 ± 0.8 (cm/sec.) (10^−6)
same,Papp (B – A),"Caco-2 cell monolayers [1]; 1 µM, pH 6.8/7.4, no inhibitor",31.1 ± 0.8 (cm/sec.) (10^−6)
same,Papp (A – B),Caco-2 cell monolayers [1]; [5],45.8 ± 3.7 (cm/sec.) (10^−6)
same,Papp (B – A),Caco-2 cell monolayers [1]; [5],60.6 ± 2.1 (cm/sec.) (10^−6)
same,Papp (A – B),Caco-2 cell monolayers [1]; [6],26.2 ± 3.4 (cm/sec.) (10^−6)
same,Papp (B – A),Caco-2 cell monolayers [1]; [6],34.6 ± 0.8 (cm/sec.) (10^−6)
same,Papp (A – B),"Caco-2 cell monolayers [1]; 1 µM, pH 7.4/7.4, no inhibitor",28.1 ± 0.5 (cm/sec.) (10^−6)
same,Papp (B – A),"Caco-2 cell monolayers [1]; 1 µM, pH 7.4/7.4, no inhibitor",31.5 ± 1.3 (cm/sec.) (10^−6)
same,Papp (A – B),Caco-2 cell monolayers [1]; [7],42.6 ± 6.2 (cm/sec.) (10^−6)
same,Papp (B – A),Caco-2 cell monolayers [1]; [7],52.3 ± 2.9 (cm/sec.) (10^−6)
same,Papp (A – B),Caco-2 cell monolayers [1]; [8],9.6 ± 1.1 (cm/sec.) (10^−6)
same,Papp (B – A),Caco-2 cell monolayers [1]; [8],28.8 ± 0.6 (cm/sec.) (10^−6)
same,Papp (A – B),Caco-2 cell monolayers [1]; [9],11.0 ± 0.7 (cm/sec.) (10^−6)
same,Papp (B – A),Caco-2 cell monolayers [1]; [9],26.9 ± 0.5 (cm/sec.) (10^−6)
same,Papp (A – B),Caco-2 cell monolayers [1]; [10],30.2 ± 2.1 (cm/sec.) (10^−6)
same,Papp (B – A),Caco-2 cell monolayers [1]; [10],39.4 ± 0.8 (cm/sec.) (10^−6)
same,Papp (A – B),Caco-2 cell monolayers [1]; [11],33.5 ± 1.4 (cm/sec.) (10^−6)
same,Papp (B – A),Caco-2 cell monolayers [1]; [11],38.8 ± 1.6 (cm/sec.) (10^−6)
same,Papp (A – B),Caco-2 cell monolayers [1]; [12],9.3 ± 0.6 (cm/sec.) (10^−6)
same,Papp (B – A),Caco-2 cell monolayers [1]; [12],31.2 ± 0.7 (cm/sec.) (10^−6)
same,Papp (A – B),Caco-2 cell monolayers [1]; [13],10.3 ± 0.5 (cm/sec.) (10^−6)
same,Papp (B – A),Caco-2 cell monolayers [1]; [13],25.6 ± 2.3 (cm/sec.) (10^−6)
same,Papp (A – B),Caco-2 cell monolayers [1]; [14],49.9 ± 2.5 (cm/sec.) (10^−6)
same,Papp (B – A),Caco-2 cell monolayers [1]; [14],69.6 ± 0.7 (cm/sec.) (10^−6)
same,Papp (A – B),Caco-2 cell monolayers [1]; [15],52.5 ± 1.1 (cm/sec.) (10^−6)
same,Papp (B – A),Caco-2 cell monolayers [1]; [15],65.3 ± 1.0 (cm/sec.) (10^−6)
same,Papp (A – B),Caco-2 cell monolayers [1]; [16],21.7 ± 1.9 (cm/sec.) (10^−6)
same,Papp (B – A),Caco-2 cell monolayers [1]; [16],61.7 ± 2.0 (cm/sec.) (10^−6)
same,Papp (A – B),Caco-2 cell monolayers [1]; [17],22.6 ± 1.9 (cm/sec.) (10^−6)
same,Papp (B – A),Caco-2 cell monolayers [1]; [17],60.9 ± 1.3 (cm/sec.) (10^−6)
same,Papp (A – B),Caco-2 cell monolayers [1]; [18],39.1 ± 1.5 (cm/sec.) (10^−6)
same,Papp (B – A),Caco-2 cell monolayers [1]; [18],68.2 ± 0.9 (cm/sec.) (10^−6)
same,Papp (A – B),Caco-2 cell monolayers [1]; [19],41.7 ± 3.6 (cm/sec.) (10^−6)
same,Papp (B – A),Caco-2 cell monolayers [1]; [19],66.9 ± 0.4 (cm/sec.) (10^−6)
same,increase of the efflux (B–A),"Caco-2 cell monolayers [1]; GF120918, 1 µM",17%
same,increase of the efflux (B–A),Caco-2 cell monolayers [1]; [20],up to 10%
